Columns and labels:
Assay type in all cases: functional
Salmonella typhimurium [1] = assay: Bactericidal activity against Salmonella typhimurium ATCC 14028; conditions: Salmonella enterica subsp. enterica serovar Typhimurium
In short: (§1)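 Wells from the 24 h, 37 °C MHB microdilution plates (bacteria at a final (0.5−1) × 10^5 CFU/mL; peptide diluted in 0.2% BSA) were plated on agar and incubated overnight. MBC is the lowest concentration killing >99.9% of cells. Each test was reproduced at least 3 times.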

Staphylococcus aureus [2] = assay: Bactericidal activity against Staphylococcus aureus ATCC 29213; in short: as §1
[3] = test system: Salmonella enterica subsp. enterica serovar Pullorum; assay: Bactericidal activity against Salmonella pullorum ATCC 7913; in short: as §1
Escherichia coli [4] = assay: Antibacterial activity against Escherichia coli ATCC 25922 after 18 hrs in presence of 25% human heat-inactivated serum by broth dilution method
Escherichia coli [5] = assay: Antibacterial activity against Escherichia coli ATCC 25922 after 18 hrs in presence of NaCl by broth dilution method
[6] = test system: Staphylococcus epidermidis; assay: Antibacterial activity against Staphylococcus epidermidis ATCC 12228 after 24 hrs
In short: (§2)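 Broth microdilution. Mid-log bacteria in MHB at a final (0.5−1) × 10^5 CFU/mL were mixed with equal volumes of peptide serially diluted in 0.2% BSA. Plates were incubated 24 h at 37 °C and read at A492. MIC is the lowest concentration inhibiting 95% of growth. Each test was repeated at least 3 times.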

Escherichia coli [7] = assay: Antibacterial activity against Escherichia coli ATCC 25922 after 18 hrs in presence of FeCl3 by broth dilution method
[8] = test system: Staphylococcus epidermidis; assay: Bactericidal activity against Staphylococcus epidermidis ATCC 12228; in short: as §1
Escherichia coli [9] = assay: Antibacterial activity against Escherichia coli ATCC 25922 after 18 hrs in presence of 50% human heat-inactivated serum by broth dilution method
Escherichia coli [10] = assay: Bactericidal activity against Escherichia coli 1005; in short: as §1
Staphylococcus aureus [11] = assay: Bactericidal activity against Staphylococcus aureus ATCC 25923; in short: as §1
Staphylococcus aureus [12] = assay: Antibacterial activity against Staphylococcus aureus ATCC 29213 after 24 hrs
In short: (§3)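 Modified NCCLS broth microdilution. Mid-log bacteria at (0.5−1) × 10^5 CFU/mL in MHB were mixed 1:1 with peptide serially diluted in 0.2% BSA and incubated 24 h at 37 °C. Absorbance was read at 492 nm; MIC is the lowest concentration inhibiting 95% of growth. At least 3 repeats.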

Escherichia coli [13] = assay: Antibacterial activity against Escherichia coli ATCC 25922 after 18 hrs in presence of NH4Cl by broth dilution method
Salmonella typhimurium [14] = assay: Antibacterial activity against Salmonella typhimurium ATCC 14028 after 24 hrs; conditions: Salmonella enterica subsp. enterica serovar Typhimurium; in short: as §2
Escherichia coli [15] = assay: Antibacterial activity against Escherichia coli ATCC 25922 after 18 hrs in presence of 12.5% human heat-inactivated serum by broth dilution method
Escherichia coli [16] = assay: Antibacterial activity against Escherichia coli ATCC 25922 after 24 hrs; in short: as §2
Escherichia coli [17] = assay: Antibacterial activity against Escherichia coli 1005 after 24 hrs; in short: as §2
Staphylococcus aureus [18] = assay: Antibacterial activity against methicillin-resistant Staphylococcus aureus ATCC 4330 after 24 hrs; in short: as §3
Staphylococcus aureus [19] = assay: Antibacterial activity against Staphylococcus aureus ATCC 25923 after 24 hrs; in short: as §3
Escherichia coli [20] = assay: Bactericidal activity against Escherichia coli ATCC 25922; in short: as §1
Escherichia coli [21] = assay: Antibacterial activity against Escherichia coli ATCC 25922 after 18 hrs in presence of MgCl2 by broth dilution method
Escherichia coli [22] = assay: Antibacterial activity against Escherichia coli ATCC 25922 after 18 hrs in presence of CaCl2 by broth dilution method
[23] = test system: Salmonella enterica subsp. enterica serovar Pullorum; assay: Antibacterial activity against Salmonella pullorum ATCC 7913 after 24 hrs; in short: as §2
Escherichia coli [24] = assay: Antibacterial activity against Escherichia coli ATCC 25922 after 18 hrs in presence of ZnCl2 by broth dilution method
Staphylococcus aureus [25] = assay: Bactericidal activity against methicillin-resistant Staphylococcus aureus ATCC 4330
In short: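 Bacteria at (0.5−1) × 10^5 CFU/mL in MHB were exposed to serially diluted peptide (0.2% BSA) for 24 h at 37 °C, then 50 μL aliquots were plated on agar overnight. MBC is the lowest concentration killing >99.9% of cells. At least 3 repeats.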

Escherichia coli [26] = assay: Antibacterial activity against Escherichia coli ATCC 25922 after 18 hrs in presence of KCl by broth dilution method

GENTAMICIN
8 µM: MIC95 (Staphylococcus aureus [18]) | MBC99.9 (Staphylococcus aureus [25])
1 µM: MBC99.9 (Staphylococcus aureus [2]) | MIC (Escherichia coli [4]) | MIC (Escherichia coli [7]) | MBC99.9 [8] | MBC99.9 (Escherichia coli [10]) | MBC99.9 (Staphylococcus aureus [11]) | MIC95 (Staphylococcus aureus [12]) | MIC (Escherichia coli [15]) | MIC95 (Escherichia coli [16]) | MIC95 (Staphylococcus aureus [19]) | MIC (Escherichia coli [21]) | MIC (Escherichia coli [22]) | MIC95 [23] | MIC (Escherichia coli [26])
2 µM: MBC99.9 [3] | MIC (Escherichia coli [5]) | MIC (Escherichia coli [9]) | MIC (Escherichia coli [13]) | MIC95 (Salmonella typhimurium [14]) | MBC99.9 (Escherichia coli [20]) | MIC (Escherichia coli [24])
0.5 µM: MIC95 [6] | MIC95 (Escherichia coli [17])
4 µM: MBC99.9 (Salmonella typhimurium [1])
